pIC50: −log10 of the molar value. Calls of active or inactive are those of the source. The rule behind the calls is not given here.
How the values were obtained:
[1] = Cytotoxicity against human SH-SY5Y cells after 72 hrs by MTT assay; assay type: functional, cell-based
DU-145 = test: Cytotoxicity against human DU145 cells after 72 hrs by MTT assay; assay type: functional, cell-based; conditions: DU-145, 72 h
HepG2 [2] = test: Cytotoxicity against human HepG2 cells after 72 hrs by MTT assay; assay type: functional, cell-based; conditions: HepG2, 72 h
MCF7 = test: Cytotoxicity against human MCF7 cells after 72 hrs by MTT assay; assay type: functional, cell-based; conditions: MCF7, 72 h
A549 = test: Cytotoxicity against human A549 cells after 72 hrs by MTT assay; assay type: functional, cell-based; conditions: A549, 72 h
HepG2 [3] = test: Induction of apoptosis in human HepG2 cells assessed as late apoptotic cells at 4 uM after 48 hrs by Annexin V-FITC/propidium iodide staining-based flow cytometry (reference value: 2.13%); assay type: functional
HepG2 [4] = test: Induction of apoptosis in human HepG2 cells after 48 hrs by Annexin V-FITC/propidium iodide staining-based flow cytometry; assay type: functional, cell-based
Mus musculus [5] = test: Toxicity in nude mouse transfected with human HepG2 cells assessed as change in body weight at 10 mg/kg, iv administered from day 9 every other day for 7 times relative to negative control; assay type: organism-based; set-up: dose 10 mg/kg, route intravenous; conditions: in vivo
Method in brief: (§1)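 HepG2 tumor-bearing mice (18–22 g, tumors 140–160 mg, 7–14 days post-inoculation). Dosing i.v. every other day, 7 doses, at 10 or 20 mg/kg; sorafenib and vehicle controls given identically. Body weight recorded every two days; mean change compared with vehicle group.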

HepG2 [6] = test: Induction of apoptosis in human HepG2 cells assessed as early apoptotic cells at 4 uM after 48 hrs by Annexin V-FITC/propidium iodide staining-based flow cytometry (reference value: 0.86%); assay type: functional
HepG2 [7] = test: Cell cycle arrest in human HepG2 cells assessed as increase in S phase accumulation at 2 to 4 uM after 48 hrs by propidium iodide staining-based flow cytometry; assay type: functional
Method in brief: (§2)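 HepG2 seeded 3 × 10⁵/well, 24 h, then exposed to a range of concentrations for 48 h. Cells fixed in ice-cold 70% ethanol ≥24 h, PBS-washed, RNase A treated, PI-stained 30 min at 4 °C in the dark. DNA content by flow cytometry gives G1, S, G2/M and sub-G1 fractions; mean of three independent determinations.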

HepG2 [8] = test: Cell cycle arrest in human HepG2 cells assessed as increase in G2/M phase accumulation after 48 hrs by propidium iodide staining-based flow cytometry; assay type: functional; method in brief: as §2
HepG2 [9] = test: Antitumor activity against human HepG2 cells transfected in nude mouse assessed as tumor growth regression at 20 mg/kg, iv administered from day 9 post-infection every other day for 7 times relative to negative control; assay type: functional
Method in brief: (§3)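 HepG2 xenograft in mice, started 7–14 days after tumor cell inoculation (mice 18–22 g, tumors 140–160 mg). Dosing i.v. every other day, 7 doses, at 10 or 20 mg/kg; sorafenib and vehicle controls given the same way. Tumor dimensions recorded every two days. Growth regression expressed relative to vehicle control.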

HepG2 [10] = test: Induction of apoptosis in human HepG2 cells assessed as late apoptotic cells at 6 uM after 48 hrs by Annexin V-FITC/propidium iodide staining-based flow cytometry (reference value: 2.13%); assay type: functional
Mus musculus [11] = test: Toxicity in nude mouse transfected with human HepG2 cells assessed as decrease in body weight at 20 mg/kg, iv administered from day 9 every other day for 7 times relative to negative control; assay type: organism-based; set-up: dose 20 mg/kg, route intravenous; conditions: in vivo; method in brief: as §1
HepG2 [12] = test: Cell cycle arrest in human HepG2 cells assessed as increase in G2/M phase accumulation at 2 to 4 uM after 48 hrs by propidium iodide staining-based flow cytometry; assay type: functional; method in brief: as §2
HepG2 [13] = test: Cell cycle arrest in human HepG2 cells assessed as increase in sub G1 phase accumulation after 48 hrs by propidium iodide staining-based flow cytometry; assay type: functional; method in brief: as §2
HepG2 [14] = test: Induction of apoptosis in human HepG2 cells assessed as early apoptotic cells at 6 uM after 48 hrs by Annexin V-FITC/propidium iodide staining-based flow cytometry (reference value: 0.86%); assay type: functional
HepG2 [15] = test: Cell cycle arrest in human HepG2 cells assessed as increase in S phase accumulation after 48 hrs by propidium iodide staining-based flow cytometry; assay type: functional; method in brief: as §2
HepG2 [16] = test: Antitumor activity against human HepG2 cells transfected in nude mouse assessed as tumor growth regression at 10 mg/kg, iv administered from day 9 post-infection every other day for 7 times relative to negative control; assay type: functional; method in brief: as §3
HepG2 [17] = test: Induction of apoptosis in human HepG2 cells assessed as early apoptotic cells at 2 uM after 48 hrs by Annexin V-FITC/propidium iodide staining-based flow cytometry (reference value: 0.86%); assay type: functional
HepG2 [18] = test: Induction of apoptosis in human HepG2 cells assessed as late apoptotic cells at 2 uM after 48 hrs by Annexin V-FITC/propidium iodide staining-based flow cytometry (reference value: 2.13%); assay type: functional
HepG2 [19] = test: Cell cycle arrest in human HepG2 cells assessed as decrease in G1 phase accumulation at 2 to 4 uM after 48 hrs by propidium iodide staining-based flow cytometry; assay type: functional; method in brief: as §2
[20] = Cytotoxicity against human GES-1 cells after 48 hrs by MTT assay; assay type: cell-based; conditions: GES1, 48 h

SMILES | pIC50 [1] | pIC50 (DU-145) | pIC50 (HepG2 [2]) | pIC50 (MCF7) | pIC50 (A549) | further results
COc1cc2ncnc(Nc3ccc(N(CCCl)CCCl)cc3)c2cc1OC | 5.13 | < 4.00 | 4.52 | 4.29 | < 4.00 | –
COc1cc2ncnc(Nc3cccc(N(CCCl)CCCl)c3)c2cc1OC | 4.91 | < 4.00 | 4.76 | < 4.00 | < 4.00 | –
COc1cc2ncnc(Nc3cccc(N(CCCl)CCCl)c3)c2cc1O | 4.67 | 4.38 | 4.63 | 4.17 | 4.48 | –
COc1cc2ncnc(Nc3cccc(N(CCCl)CCCl)c3)c2cc1OCCCN1CCOCC1 | 5.07 | 4.70 | 5.51 | 4.98 | 5.17 | Activity (HepG2 [3]): 32.13%; Activity (HepG2 [4]): Dose-dependent effect; Activity (Mus musculus [5]): Non-toxic; Activity (HepG2 [6]): 9.26%; Activity (HepG2 [7]): Active; Activity (HepG2 [8]): Dose-dependent effect; inhibition in vivo at 20 mg/kg (HepG2 [9]; HepG2, 216 h, read-out: TGI): 47.3%; Activity (HepG2 [10]): 57.7%; Activity (Mus musculus [11]): Toxic; Activity (HepG2 [12]): Active; Activity (HepG2 [13]): Dose-dependent effect; Activity (HepG2 [14]): 17.9%; Activity (HepG2 [15]): Dose-dependent effect; inhibition in vivo at 10 mg/kg (HepG2 [16]; HepG2, 216 h, read-out: TGI): 26.5%; Activity (HepG2 [17]): 4.58%; Activity (HepG2 [18]): 6.64%; Activity (HepG2 [19]): Active
COCCOc1cc2ncnc(Nc3ccccc3N(CCCl)CCCl)c2cc1OCCOC | 4.34 | < 4.00 | 4.95 | 4.01 | 4.48 | –
CNC(=O)c1cc(Oc2ccc(NC(=O)Nc3ccc(Cl)c(C(F)(F)F)c3)cc2)ccn1 [SORAFENIB] | 4.71 | 4.60 | 5.07 | 4.95 | 4.56 | TGI (HepG2 [9]): Active; Activity (Mus musculus [11]): Toxic; TGI (HepG2 [16]): Active; pIC50 [20]: 4.80
COCCOc1cc2ncnc(Nc3ccc(N(CCCl)CCCl)cc3)c2cc1OCCOC | 4.88 | < 4.00 | 4.07 | < 4.00 | < 4.00 | –
COc1cc2ncnc(Nc3ccccc3N(CCCl)CCCl)c2cc1OC(C)=O | 4.55 | 4.00 | 4.32 | 4.24 | 4.20 | –
COc1cc2ncnc(Nc3ccc(N(CCCl)CCCl)cc3)c2cc1OC(C)=O | 4.76 | 4.31 | 4.33 | 4.54 | 4.54 | –
COc1cc2ncnc(Nc3ccccc3N(CCCl)CCCl)c2cc1OC | 4.65 | < 4.00 | 4.11 | 4.05 | 4.09 | –
COc1cc2ncnc(Nc3cccc(N(CCCl)CCCl)c3)c2cc1OC(C)=O | 4.62 | 4.67 | 4.54 | 4.40 | 4.41 | –
COc1cc2ncnc(Nc3ccc(N(CCCl)CCCl)cc3)c2cc1OCCCN1CCOCC1 | 4.68 | 4.77 | 4.91 | 4.26 | 4.56 | –
COCCOc1cc2ncnc(Nc3cccc(N(CCCl)CCCl)c3)c2cc1OCCOC | 4.77 | < 4.00 | 4.48 | < 4.00 | 4.11 | –
COc1cc2ncnc(Nc3ccc(N(CCCl)CCCl)cc3)c2cc1O | 4.36 | 4.12 | 4.33 | 4.38 | 4.27 | –

Reference: ChEMBL document CHEMBL2417464, “Design and synthesis of novel quinazoline nitrogen mustard derivatives as potential therapeutic agents for cancer” (Eur J Med Chem, 2013)
